Assay outcomes deposited in PubChem BioAssay by Sanford-Burnham Center for Chemical Genomics.
Not all results are given here.
Apaf1 activ: human Apaf-1 activation. 0.31% of 330,000 active. Apaf-1 apoptosome caspase-3 activation, DEVD-Rh110 fluorescence; stronger effect = lower value. AID 489031. O14727. activity change, negative = activation, % at 20 µM;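 active means activity change at or below -40% at 20 µM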
Target sequence (O14727 whole entry, looked up): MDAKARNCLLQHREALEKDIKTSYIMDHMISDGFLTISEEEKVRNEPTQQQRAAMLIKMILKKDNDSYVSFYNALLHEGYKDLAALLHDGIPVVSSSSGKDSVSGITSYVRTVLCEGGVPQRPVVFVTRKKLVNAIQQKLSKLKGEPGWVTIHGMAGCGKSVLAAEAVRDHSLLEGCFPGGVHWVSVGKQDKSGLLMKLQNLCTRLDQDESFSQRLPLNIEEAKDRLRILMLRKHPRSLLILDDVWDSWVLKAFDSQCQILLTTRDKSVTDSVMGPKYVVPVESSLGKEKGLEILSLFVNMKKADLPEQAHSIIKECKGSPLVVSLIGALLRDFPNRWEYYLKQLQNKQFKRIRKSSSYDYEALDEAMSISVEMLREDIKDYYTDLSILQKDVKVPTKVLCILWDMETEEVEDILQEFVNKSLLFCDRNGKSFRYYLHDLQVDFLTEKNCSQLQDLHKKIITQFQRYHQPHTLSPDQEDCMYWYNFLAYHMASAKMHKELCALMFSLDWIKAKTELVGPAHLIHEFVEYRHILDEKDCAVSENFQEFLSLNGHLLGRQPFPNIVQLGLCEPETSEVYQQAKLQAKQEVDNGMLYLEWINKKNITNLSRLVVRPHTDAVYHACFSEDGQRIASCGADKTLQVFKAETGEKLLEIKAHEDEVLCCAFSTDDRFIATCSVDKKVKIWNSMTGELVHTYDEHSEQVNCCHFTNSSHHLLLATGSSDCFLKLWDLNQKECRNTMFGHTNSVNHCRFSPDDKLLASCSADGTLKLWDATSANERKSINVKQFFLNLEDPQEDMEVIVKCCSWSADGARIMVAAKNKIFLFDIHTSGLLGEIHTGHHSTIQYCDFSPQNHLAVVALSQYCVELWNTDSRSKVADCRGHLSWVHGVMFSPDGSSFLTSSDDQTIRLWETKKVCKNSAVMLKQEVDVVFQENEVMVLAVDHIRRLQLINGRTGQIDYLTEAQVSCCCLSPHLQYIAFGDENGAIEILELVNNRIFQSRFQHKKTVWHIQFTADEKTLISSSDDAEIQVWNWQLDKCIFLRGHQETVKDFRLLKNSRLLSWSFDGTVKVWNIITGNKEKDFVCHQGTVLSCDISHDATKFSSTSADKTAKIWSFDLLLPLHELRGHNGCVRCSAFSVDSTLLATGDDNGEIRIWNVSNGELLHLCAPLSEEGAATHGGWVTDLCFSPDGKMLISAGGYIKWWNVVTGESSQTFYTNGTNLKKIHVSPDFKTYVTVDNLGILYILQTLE
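System: Reconstituted apoptosome of Apaf-1, cytochrome c, caspase-9, procaspase-3 | Reagent: dATP, cytochrome c, and (Z-DEVD)2-Rh110 caspase-3 substrate | Times: 30 min compound preincubation and 50 min reaction, both room temperature | Detection: Caspase-3-released Rh110 fluorescence, 540 nm emission, 480 nm excitation | Measure: Caspase-3 activity via Apaf-1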
Rh110 act interf: interferes with Rh110 fluorescence, flagging false Apaf-1 activators | fluorescence interference (activity change), % at 20 µM, hits read low | 980 tested, under 10 active | shares compounds with Apaf1 activ | Rh110 fluorescence interference, quenched caspase reaction, Ex480/Em540;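 active means mean activity change at or below -40% when tested at 20 µM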
Apaf-1 act conf2: confirmation of human Apaf-1 activators. shares compounds with Apaf1 activ. reconstituted apoptosome caspase-3 activity, DEVD-Rh110 fluorescence; stronger effect = lower value. activity change, negative = activation, % at 20 µM. 5% of 980 active;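 active means mean activity change at or below -40%, meaning activation of 40% or more, at 20 µM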
Fluor interf act: shows fluorescence interference in the Apaf-1 activator assay format | shares compounds with Apaf1 activ | fluorescence interference counterscreen | EC50, µM | 55 tested, under 10 active | AID 588592; call rule not given here
Hits are given with their value; 0 = inactive; - = no result shown.

SMILES	Apaf1 activ	Rh110 act interf	Apaf-1 act conf2	others
Cc1cccc(CCNS(=O)(=O)c2cnc[nH]2)c1	-46	0	0
Cc1noc(C)c1COc1ccccc1C(=O)N1CCN(c2cccc(Cl)c2)CC1	0	-	-
Cc1ccc(C(=O)N/N=C/c2ccc(-c3ccc(Br)cc3[N+](=O)[O-])o2)o1	0	-	-
CC(C)C(NS(=O)(=O)c1ccc2c(c1)oc(=O)n2C)C(=O)N1CCN(C2CCCCC2)CC1 (stereo unspecified)	-54	0	0
COC(=O)c1ccccc1-c1ccc(/C=C2\C(=O)N(c3ccccc3)N=C2c2ccccc2)o1	0	-	-	Fluor interf act=0
CC(C)(C)C(=O)NC1=NN(c2c(Cl)cc(Cl)cc2Cl)C(=O)C1	0	-	-
COc1ccc(/C=N/NC(=O)c2nn(-c3ccc(Cl)cc3)c(=O)c3c(N)scc23)cc1	0	-	-
CCCCCc1cc(=O)oc2c(C(CCN3CCCC(C)C3)c3ccc(N(C)C)cc3)c(OC)cc(OC)c12 (stereo unspecified)	0	-	-
COn1c2c(c3c4nonc4ccc31)CCCC2	0	-	-	Fluor interf act=0
CCOC(=O)c1nn(-c2ccccc2)c(=O)cc1OCC(=O)Nc1cc(C)ccc1OC	-57.0	0	0
Cc1ccc(C(=O)NNc2cc(N3CCCC3)nc(N3CCCC3)n2)cc1	0	-	-
Nc1ccn([C@H]2C[C@H](O)[C@@H](CO)O2)c(=O)n1	0	-	-
Cc1c(O)cccc1C(=O)N[C@@H](CSc1ccccc1)[C@H](O)CN1C[C@H]2CCCC[C@H]2C[C@H]1C(=O)NC(C)(C)C	0	-	-
Cc1cc([N+](=O)[O-])c(C)cc1-c1ccc(/C=N/NC(=O)c2cccnc2)o1	0	-	-
CC1=CC(=C(C#N)c2nc3ccccc3s2)C=C(C)N1c1ccc(F)cc1	0	-	-
Cc1cc(C(=O)COc2cccc3cccnc23)c(C)n1C	0	-	-
Nc1cccnc1Sc1cccc(Cl)c1	0	-	-
COc1ccc(S(=O)(=O)Nc2ccc(S(=O)(=O)N3CCOCC3)cc2)cc1	-63.9	0	0
CCN(CC)CCN(C(=O)c1ccc2c(c1)CCCC2)c1nc2ccc(OC)cc2s1	0	-	-
CC1=NN(c2ccc(C)cc2C)C(=O)C1C(c1ccccc1O)C1C(=O)N(c2ccc(C)cc2C)N=C1C (stereo unspecified)	0	-	-
O=C(NCC(c1ccco1)N1CCCC1)c1cccc(S(=O)(=O)Nc2ccc(Br)cc2)c1 (stereo unspecified)	0	-	-
Cc1[nH][nH]c(=O)c1C(c1c(C)[nH][nH]c1=O)c1cn(Cc2cccc3ccccc23)c2ccccc12	0	-	-
Cc1ccccc1NC(=S)N/N=C/c1ccc(O)cc1O	-43	0	0
Cc1cc2occ(CC(=O)NC3CCCc4ccccc43)c2cc1C (stereo unspecified)	-164	0	0
C=CC[C@@H](Cc1ccc(F)cc1)C(=O)OC[C@@H]1CCCN1C(=O)[C@@H](CC=C)CC(=O)N[C@@H](CO)Cc1ccccc1	0	-	-
SMILES	Apaf1 activ	Rh110 act interf	Apaf-1 act conf2	others
C=C(C)C(=O)Nc1cccc(C2=NOC3(C2)C[C@@H](C(N)=O)N(C(=O)c2cc([N+](=O)[O-])cc([N+](=O)[O-])c2C)C3)c1 (stereo partly specified)	-106.8	0	-128.3	Fluor interf act=0
CC(=O)N(C)C1=C(O)c2ccccc2C(=O)C1=O	0	-	-
CN1c2cccc3cccc(c23)N(C)C1(C)C	0	-	-
CC(C)(C)c1cc(CCC(=O)Nc2ccncc2)cc(C(C)(C)C)c1O	-450	0	0
CCCCCCc1cc2cc(-c3nnc(-c4cc(OC)c(OC)c(OC)c4)o3)c(=O)oc2cc1O	0	-	-
COc1cc(NCc2ccccc2)c2ncn(Cc3ccccc3)c2c1	0	-	-
COc1ccc(NC2=C(NCCO)C(=O)c3ccccc3C2=O)cc1	0	-	-
CCOC(=O)N1CCN(C2=C(NS(=O)(=O)c3ccc(NC(C)=O)cc3)C(=O)c3ccccc3C2=O)CC1	0	-	-
CC(Oc1cccc(Cl)c1)C(=O)Nc1cc(S(=O)(=O)N2CCOCC2)ccc1N1CCCCC1 (stereo unspecified)	0	-	-
C[C@@H](CN1C2=NC[C@H](Cc3ccccc3)N2C[C@H]1Cc1ccc(O)cc1)NC(=O)CCC1CCCCC1	0	-	-
Cc1ccc(C(=O)N/C(=C\c2ccc(-c3ccccc3[N+](=O)[O-])o2)C(=O)NCCN(C)C)cc1	0	-	-
Cc1ccc(-c2noc(CCC(=O)N3CCN(c4cccc(C(F)(F)F)c4)CC3)n2)cc1	0	-	-
Cc1ccc(-c2nc3n(n2)Cc2ccccc2-3)cc1	-196.6	0	0
C[C@H](CCC(=O)O)[C@H]1CC[C@H]2[C@@H]3[C@H](O)C[C@@H]4C[C@H](O)CC[C@]4(C)[C@H]3C[C@H](O)[C@]12C	0	-	-
Cc1cccc(/C=N/NC(=O)C(C)Nc2cccc3ccccc23)n1 (stereo unspecified)	0	-	-
COc1ccc(CCNc2nc(-c3ccc(F)cc3)c(CC(=O)O)s2)cc1OC	-162	0	0
CCC(C)c1ccc(NC(=O)C2CCN(c3ncccn3)CC2)cc1 (stereo unspecified)	-121.7	0	0
CCOC(=O)c1ccc(N=c2sc(C(=O)OC)cc(=O)n2CCCN2CCOCC2)cc1	0	-	-
S=C(Nc1ccc(Cl)cc1)Nc1cccc2cnccc12	0	-	-
O=C1C(Cl)=C(NC(=O)c2ccccc2)C(=O)C(Cl)=C1NC(=O)c1ccccc1	0	-	-
CCOCCCNc1nc2nc3ccc(C)cn3c(=O)c2cc1C(=O)NCC1CCCO1 (stereo unspecified)	-69	0	0
Cc1ccc2cc(C(c3nnnn3Cc3ccccc3)N3CCc4ccccc43)c(=O)[nH]c2c1 (stereo unspecified)	0	-	-
COc1ccc(N2C(=O)CC(N(CCc3ccc(OC)c(OC)c3)C(=S)Nc3ccccc3)C2=O)cc1 (stereo unspecified)	-40.8	0	0
COc1ccc2nc3cc(Cl)ccc3c(Nc3cc(CN4CCCC4)c(O)c(CN4CCCC4)c3)c2n1	0	-	-
